This is an account of results in article PMC4872389 (The American journal of Chinese medicine, 2016).

Data set [1] can be described thus: Plasma and tissue D, DA, DOH after sub-chronic dietary AGN exposure. The format is in vivo, male C57BL/6J mice. The settings on record: for Terminal-bleed plasma level by HPLC-UV: 0.5% and 1% AGN diet, 6 weeks, all but one mouse; for concentration at 6 weeks: male, C57BL/6J, mouse, oral. In outline: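 Male C57BL/6J mice, 6 weeks old, 10 per group, were fed AIN-93M diet containing 0.5% or 1% (w/w) AGN extract ad libitum for 6 weeks. Terminal plasma was taken by cardiac puncture (heparin) under anesthesia, 1–4 pm. Tissues were homogenized in 4 volumes of water. Samples were extracted with ethyl acetate and analyzed by HPLC-UV, with D and DA quantitated together. Values are mean ± SE, n=5.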

A short description of data set [2]: Plasma and tissue D, DA, DOH after a single gavage dose of D/DA. The format is in vivo, male C57BL/6 mice. A digest of the protocol: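 Male C57BL/6 mice, 6–7 weeks old, 5 per group, got one gastric gavage of 3 mg D/DA (1.8 mg D + 1.2 mg DA) in 0.3 mL of 10% ethanol/20% PEG400/3.3% Tween80/66.7% USP 5% dextrose. Plasma (cardiac puncture, heparin) and tissues were collected at time points over 24 h. Water homogenates (ice bath) were extracted with ethyl acetate. Analysis was HPLC-UV, except prostate by UHPLC-MS/MS.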

Data set [3] deals with cytochrome p450 (Cyp). Conditions: orally administered general Cyp inhibitor; ref Zhang et al., 2015b; cited from earlier work.
The nature of data set [4]: Plasma, tissue and urine pyranocoumarins after repeated i.p. AGN. The format is in vivo, CD-1 mice. The settings on record: 3 h after last i.p. injection of AGN. A digest of the protocol:
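CD-1 mice, 8–10 weeks old, 6 per sex per group, were kept on AIN-93M diet. They received i.p. vehicle or AGN extract at 100, 200 or 300 mg/kg in 0.3 mL, six days/week for 4 weeks, with dose adjusted weekly to body weight. Blood and organs were taken 3 h after the last injection. Extracts were made with ethyl acetate and analyzed by HPLC-UV; n=4~6 per dose group.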

The conditions of data set [5]: rat, in vivo; cited from earlier work.
Where [6] appears, read: adipose, single gavage 3 mg D/DA.
The mark [7] stands for this setting: kidney, single gavage 3 mg D/DA.
Where [8] appears, read: male, C57BL/6, mouse, plasma, po, 3 mg.
[9] abbreviates: prostate, single gavage 3 mg D/DA.

One may read the Tmax as the time at which the peak concentration occurs. In the case of `C/C=C(/C)C(=O)O[C@H]1Cc2cc3ccc(=O)oc3cc2OC1(C)C` [DA, decursinol angelate], the “Terminal-bleed plasma level by HPLC-UV” value in data set [1] is “below limit of detection”. Also, the Cmax was determined as 7.26 µmol/kg in data set [2] (setting [6]); 1.78 µmol/kg in data set [2] (brain, single gavage 3 mg D/DA); 5.51 µmol/kg in data set [2] (setting [7]); 2.95 µmol/kg in data set [2] (liver, single gavage 3 mg D/DA); 3.13 µmol/kg in data set [2] (lung, single gavage 3 mg D/DA); 0.76 µM in data set [2] (setting [8]). For the same molecule, the Cmax in data set [2] (setting [9]) worked out at 14.80 µmol/kg. For the same molecule, the time of peak concentration (Tmax) in data set [2] (male, C57BL/6, mouse, po, 3 mg) amounted to 1 h. Moreover, in data set [3], the “Increase of prostate retention on blocking Cyp activities” value is listed as 2 orders of magnitude.
With `CC1(C)Oc2cc3oc(=O)ccc3cc2C[C@@H]1O` [DOH, decursinol], the concentration at 6 weeks in data set [1] (brain) stood at 2.97 µM; in data set [1] (kidney) it was 14.4 µM; in data set [1] (liver), 41.1 µM; in data set [1] (lung) it was 3.33 µM; in data set [1] (plasma, 0.5 % AGN in diet), 0.99 ± 0.11 µM; in data set [1] (plasma, 1 % AGN in diet), 2.44 ± 0.52 µM. In data set [1] (prostate), this molecule registered a concentration at 6 weeks of 12.8 µM. For the same molecule, the “Content in liver, lung, kidney and brain relative to plasma” value in data set [4] is listed as “lower than its plasma level”. In addition, the Cmax in data set [2] (setting [6]) was found to be 28.5 µmol/kg; in data set [2] (brain, single gavage 3 mg D/DA), 23.3 µmol/kg; in data set [2] (setting [7]), 50.4 µmol/kg; in data set [2] (liver, single gavage 3 mg D/DA), 47.8 µmol/kg; in data set [2] (lung, single gavage 3 mg D/DA) it was 31.6 µmol/kg; in data set [2] (setting [8]) it was 39.8 µM. In data set [2] (setting [9]), this molecule showed a Cmax of 46.4 µmol/kg. Further, in data set [2] (male, C57BL/6, mouse, po, 3 mg), the Tmax was 1 h.
As for `CC(C)=CC(=O)O[C@H]1Cc2cc3ccc(=O)oc3cc2OC1(C)C` [D, decursin], in data set [1], the “Terminal-bleed plasma level by HPLC-UV” value is on record as “below limit of detection”. In addition, the Reported safe dose in data set [5] is recorded as 250 mg D/kg. Moreover, the Cmax in data set [2] (setting [6]) came to 1.75 µmol/kg; in data set [2] (brain, single gavage 3 mg D/DA), 1.00 µmol/kg; in data set [2] (setting [7]) it was 0.42 µmol/kg; in data set [2] (liver, single gavage 3 mg D/DA) it was 0.38 µmol/kg; in data set [2] (lung, single gavage 3 mg D/DA), 0 µmol/kg; in data set [2] (setting [8]), 0.38 µM. In data set [2] (setting [9]), this molecule registered a Cmax of 4.90 µmol/kg. The Tmax in data set [2] (male, C57BL/6, mouse, po, 3 mg) turned out to be 1 h. Moreover, the “Increase of prostate retention on blocking Cyp activities” value in data set [3] is on record as 2 orders of magnitude.
